# ChEMBL document CHEMBL3872212, “Synthesis, antimicrobial activity and advances in structure-activity relationships (SARs) of novel tri-substituted thiazole derivatives” (2016)
# Key:
# Type in all cases: functional
# Bacillus spizizenii [1] = assay: Antibacterial activity against Bacillus subtilis ATCC 6633 at 200 ug/mL measured after 24 hrs by filter paper disc method; settings: ATCC 6633, 24 h, read-out: DIZ
# Staphylococcus aureus [2] = assay: Antibacterial activity against Staphylococcus aureus ATCC 19433 at 200 ug/mL measured after 24 hrs by filter paper disc method; settings: ATCC 19433, 24 h, read-out: DIZ
# Escherichia coli [3] = assay: Antibacterial activity against Escherichia coli ATCC 8739 at 200 ug/mL measured after 24 hrs by filter paper disc method; settings: ATCC 8739, 24 h, read-out: DIZ
# Proteus vulgaris [4] = assay: Antibacterial activity against Proteus vulgaris […] at 200 ug/mL measured after 24 hrs by filter paper disc method; settings: read-out: DIZ
# Aspergillus niger [5] = assay: Antifungal activity against Aspergillus niger MTCC 1881 at 200 ug/mL incubated at 4 degC for 24 hrs followed by subsequent incubation at 37.5 degC for 3 days by poisoned food method; settings: read-out: DIZ
# Aspergillus flavus [6] = assay: Antifungal activity against Aspergillus flavus MTCC 1884 at 200 ug/mL incubated at 4 degC for 24 hrs followed by subsequent incubation at 37.5 degC for 3 days by poisoned food method; settings: read-out: DIZ
# Staphylococcus aureus [7] = assay: Antibacterial activity against Staphylococcus aureus ATCC 19433 measured after 24 hrs by broth dilution method
# How it was run: (§1)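 MIC is the lowest concentration that arrests growth of the organism.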
# Escherichia coli [8] = assay: Antibacterial activity against Escherichia coli ATCC 8739 measured after 24 hrs by broth dilution method; how it was run: as §1
# Proteus vulgaris [9] = assay: Antibacterial activity against Proteus vulgaris […] measured after 24 hrs by broth dilution method; how it was run: as §1
# Aspergillus niger [10] = assay: Antifungal activity against Aspergillus niger MTCC 1881 measured after 2 days by broth dilution method; how it was run: as §1
# Aspergillus flavus [11] = assay: Antifungal activity against Aspergillus flavus MTCC 1884 measured after 2 days by broth dilution method; how it was run: as §1
# Bacillus spizizenii [12] = assay: Bactericidal activity against Bacillus subtilis ATCC 6633 measured after 24 hrs by broth dilution method
# How it was run: (§2)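 MBC/MFC is found by further steps carried out once the MIC has been determined.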
# Staphylococcus aureus [13] = assay: Bactericidal activity against Staphylococcus aureus ATCC 19433 measured after 24 hrs by broth dilution method; how it was run: as §2
# Escherichia coli [14] = assay: Bactericidal activity against Escherichia coli ATCC 8739 measured after 24 hrs by broth dilution method; how it was run: as §2
# Proteus vulgaris [15] = assay: Bactericidal activity against Proteus vulgaris […] measured after 24 hrs by broth dilution method; how it was run: as §2
# Aspergillus niger [16] = assay: Fungicidal activity against Aspergillus niger MTCC 1881 measured after 2 days by broth dilution method; how it was run: as §2
# Aspergillus flavus [17] = assay: Fungicidal activity against Aspergillus flavus MTCC 1884 measured after 2 days by broth dilution method; how it was run: as §2
# Bacillus spizizenii [18] = assay: Antibacterial activity against Bacillus subtilis ATCC 6633 measured after 24 hrs by broth dilution method; how it was run: as §1
# Escherichia coli [19] = assay: Ratio of MBC to MIC for Escherichia coli ATCC 8739
# Aspergillus flavus [20] = assay: Ratio of MFC to MIC for Aspergillus flavus MTCC 1884
# Staphylococcus aureus [21] = assay: Ratio of MBC to MIC for Staphylococcus aureus ATCC 19433
# Proteus vulgaris [22] = assay: Ratio of MBC to MIC for Proteus vulgaris […]
# Bacillus spizizenii [23] = assay: Ratio of MBC to MIC for Bacillus subtilis ATCC 6633
# Aspergillus niger [24] = assay: Ratio of MFC to MIC for Aspergillus niger MTCC 1881
SMILES,zone of inhibition at 200 µg/mL (Bacillus spizizenii [1]) [mm],zone of inhibition at 200 µg/mL (Staphylococcus aureus [2]) [mm],zone of inhibition at 200 µg/mL (Escherichia coli [3]) [mm],zone of inhibition at 200 µg/mL (Proteus vulgaris [4]) [mm],zone of inhibition at 200 µg/mL (Aspergillus niger [5]) [mm],zone of inhibition at 200 µg/mL (Aspergillus flavus [6]) [mm],MIC (Staphylococcus aureus [7]) [µg],MIC (Escherichia coli [8]) [µg],MIC (Proteus vulgaris [9]) [µg],MIC (Aspergillus niger [10]) [µg],MIC (Aspergillus flavus [11]) [µg/mL],MBC (Bacillus spizizenii [12]) [µg],MBC (Staphylococcus aureus [13]) [µg],MBC (Escherichia coli [14]) [µg],MBC (Proteus vulgaris [15]) [µg],MFC (Aspergillus niger [16]) [µg],MFC (Aspergillus flavus [17]) [µg],MIC (Bacillus spizizenii [18]) [µg/mL],Ratio (Escherichia coli [19]),Ratio (Aspergillus flavus [20]),also measured
Cc1ccc(-c2ccc(-c3nc(C)sc3C)cc2)cc1,21.1,23.1,24.2,19.5,19.7,21.3,100,12.5,50,25,25,100,>200,100,100,>200,100,–,–,–,–
COc1ccc(-c2ccc(-c3nc(C)sc3C)cc2)cc1,22.1,25.5,27.1,21.6,23.4,24.9,50,12.5,25,12.5,25,100,>200,25,100,100,50,6.25,2,2,–
COc1cccc(-c2ccc(-c3nc(C)sc3C)cc2)c1,15.2,17.5,19.2,18.8,6.32,9.11,–,–,–,–,–,–,–,–,–,–,–,–,–,–,–
COc1ccc(-c2ccc(-c3nc(C)sc3C)cc2)cc1OC,22,24.1,25.6,20.9,22.5,24.2,25,50,25,25,–,100,50,200,100,100,200,12.5,–,–,Ratio (Staphylococcus aureus [21]): 2; Ratio (Proteus vulgaris [22]): 2
Cc1nc(-c2ccc(-c3ccc(C(F)(F)F)cc3)cc2)c(C)s1,5.37,7.86,8.7,6.91,–,–,–,–,–,–,–,–,–,–,–,–,–,–,–,–,–
Cc1nc(-c2ccc(-c3ccc(I)cc3)cc2)c(C)s1,12.1,14.8,16.2,15.1,8,9.57,–,–,–,–,–,–,–,–,–,–,–,–,–,–,–
Cc1nc(-c2ccc(-c3cccc(C=O)c3)cc2)c(C)s1,6.65,8.02,9.56,7.39,3.92,6.29,–,–,–,–,–,–,–,–,–,–,–,–,–,–,–
Cc1nc(-c2ccc(-c3ccc(CO)cc3)cc2)c(C)s1,20,21.6,23.8,17.6,14.5,17.1,12.5,25,100,25,25,100,>200,100,>200,200,100,–,>2,>2,Ratio (Bacillus spizizenii [23]): >2; Ratio (Staphylococcus aureus [21]): >2; Ratio (Proteus vulgaris [22]): >2; Ratio (Aspergillus niger [24]): >2
Cc1nc(-c2ccc(-c3ccc(F)c(C)c3)cc2)c(C)s1,14.6,16.4,18.1,15.2,–,5.63,–,–,–,–,–,–,–,–,–,–,–,–,–,–,–
Cc1cc(C)c(-c2ccc(-c3nc(C)sc3C)cc2)c(C)c1,24.6,26.1,28,22.1,25.2,27.8,25,6.25,12.5,6.25,12.5,50,100,12.5,50,100,25,6.25,2,2,–
Cc1nc(-c2ccc(-c3ccc(O)cc3)cc2)c(C)s1,17.7,19.2,21.1,20,13.6,15.3,25,25,50,50,25,200,100,>200,200,200,100,–,>2,>2,Ratio (Bacillus spizizenii [23]): >2; Ratio (Staphylococcus aureus [21]): >2; Ratio (Proteus vulgaris [22]): >2; Ratio (Aspergillus niger [24]): >2
O=C(O)c1cn(C2CC2)c2cc(N3CCNCC3)c(F)cc2c1=O [CIPROFLOXACIN],25.5,27,29.8,23.2,–,–,6.25,6.25,–,–,–,–,–,–,–,–,–,6.25,–,–,–
CC(=O)N1CCN(c2ccc(OCC3COC(Cn4ccnc4)(c4ccc(Cl)cc4Cl)O3)cc2)CC1 (stereo not given) [KETOCONAZOLE],–,–,–,–,25.4,28.4,–,–,–,6.25,12.5,–,–,–,–,–,–,–,–,–,–
